Reference: PMC5598371 (Toxicology Reports, 2015)

Columns and labels:
[1] = tested on: HGEP vs human OSCC cell lines; experiment: Tumor-specificity; type: cell-based; settings: for Tumor-specificity index (TS) F/B: CC50 HGEP / mean CC50 OSCC lines; for Potency-selectivity expression (PSE) F/B^2: TS x (1/B) x 100, HGEP as normal cells
[2] = Cytotoxic activity, MTT method; type: cell-based; settings: human, oral keratinocytes (HOK), normal epithelial cells
Procedure, shortened: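 HOK grown in keratinocyte growth supplement medium, harvested with 0.25% trypsin-0.025% EDTA. Seeded at 2.5 × 10^3 cells/0.1 ml, grown 48 h, then medium replaced with fresh medium containing test compound dilutions (80 mM DMSO stocks; final DMSO usually below […]) or matched DMSO vehicle. After incubation, 0.2 mg/ml MTT for 3 h, DMSO lysis, A540. CC50 from dose–response curve.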

HSC-3 = settings: read-out: 50% cytotoxic concentration (CC50); HSC-3, derived from tongue; cited from earlier work
[3] = Effect of tetraethylammonium or cycloheximide on cytotoxicity; type: cell-based; settings: Supplementary Fig. 3
HSC-2 cells [4] = experiment: Western blot analysis of apoptosis and autophagy markers; type: cell-based, human
Procedure, shortened: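 HSC-2 cells treated with or without 10 μM for 4, 7.5 or 23 h. Laemmli whole-cell lysates (5 × 10^4 cells/lane) run on 12% SDS-PAGE and blotted to PVDF. Blocked 1 h in 5% BSA/TBS-Tween (pH 7.6). Primary anti-PARP, anti-caspase-3, anti-LC3 (1:1000) and anti-GAPDH (1:20,000) overnight at 4 °C, then HRP anti-rabbit 1 h at room temperature. Chemiluminescent detection; band densities expressed relative to GAPDH.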

[5] = tested on: Periodontal ligament fibroblast (HPLF); settings: read-out: 50% cytotoxic concentration (CC50), normal; cited from earlier work
Ca9-22 = settings: read-out: 50% cytotoxic concentration (CC50); Ca9-22, derived from gingiva (A); cited from earlier work
[6] = tested on: HGF/HPLF/HPC vs human OSCC cell lines; experiment: Tumor-specificity; type: cell-based; settings: TS x (1/B) x 100; HGF/HPLF/HPC as normal cells
[7] = tested on: HGF/HPLF/HPC vs human OSCC cell lines; settings: mean CC50 HGF/HPLF/HPC / mean CC50 OSCC lines; cited from earlier work
[8] = tested on: Gingival fibroblast (HGF); settings: read-out: 50% cytotoxic concentration (CC50), normal (C); cited from earlier work
[9] = tested on: HOK vs human OSCC cell lines; experiment: Tumor-specificity; type: cell-based; settings: for Tumor-specificity index (TS) E/B: CC50 HOK / mean CC50 OSCC lines; for Potency-selectivity expression (PSE) E/B^2: TS x (1/B) x 100, HOK as normal cells
HSC-2 = settings: read-out: 50% cytotoxic concentration (CC50); HSC-2, derived from tongue; cited from earlier work
HGF vs Ca9-22 = settings: CC50 HGF / CC50 Ca9-22; cited from earlier work
HSC-2 cells [10] = experiment: Fine cell structure under transmission electron microscope; type: cell-based, human; settings: 3 h with 3 or 10 μM, compared with control cells
Procedure, shortened: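 HSC-2 cells were seeded at 5 × 10^5 cells/10 ml and […]. After a medium change, near-confluent cells were exposed 3 h to test compound (0, 3 or 10 μM) and washed in cold PBS. Fixation: 2% glutaraldehyde/0.1 M cacodylate pH 7.4, 1 h, 4 °C, then scraped, pelleted and post-fixed 90 min in 1% OsO4. Dehydrated, Araldite-embedded, thin sections stained with uranyl acetate and lead citrate; TEM at ×5000, 100 kV.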

HSC-4 = settings: read-out: 50% cytotoxic concentration (CC50); HSC-4, derived from tongue; cited from earlier work
HSC-2 cells [11] = experiment: Metabolomic analysis; type: cell-based, human
Procedure, shortened: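 HSC-2 seeded 5 × 10^5 cells/10 ml, grown 48 h, re-fed for 30 min at 37 °C, then treated 3 h with 0, 1, 3 or 10 μM. Trypan-blue cell counts taken. Extraction: mannitol wash, then methanol with internal standards, chloroform/water partition and 5 kDa ultrafiltration. CE-TOFMS run in cation (1 M formic acid) and anion (50 mM ammonium acetate, pH 8.5) modes. One-point external calibration, normalised per cell. Quadruplicates, mean ± S.D., FDR-corrected p.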

[12] = Cytotoxic activity, MTT method; type: cell-based; settings: human
Pulp cell (HPC) = settings: read-out: 50% cytotoxic concentration (CC50), normal; cited from earlier work
HSC-2 cells [13] = experiment: Time course of cytotoxicity induction; type: cell-based, human; settings: for dead cells produced: higher concentrations, Fig. 2
Procedure, shortened: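 Pulse-chase in HSC-2 (DMEM, 10% heat-inactivated FBS, 37 °C, 5% CO2). Cells seeded at 2.5 × 10^3/0.1 ml and grown 48 h. Exposed to graded test compound concentrations for varied times, then switched to drug-free medium until 47 h after first addition. Viability by MTT (0.2 mg/ml, 3 h, A540). CC50 from dose–response curve. Triplicates (Exp. I), quadruplicates (Exp. II).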

[14] = 3 h, 1, 3 or 10 μM, not significant

SMILES: COc1ccc2occ(/C=C/c3ccc(O)cc3)c(=O)c2c1 [compound 11, (E)-3-(4-hydroxystyryl)-6-methoxy-4H-chromen-4-one]
- Tumor-specificity index (TS) F/B [1]: >400
- Potency-selectivity expression (PSE) F/B^2 [1]: >20000
- CC50 [2]: 19 µM
- CC50 (HSC-3): 3.6 µM
- effect of BH blocker (tetraethylammonium) on cytotoxicity [3]: not inhibited
- effect of pretreatment with cycloheximide on cytotoxicity [3]: inhibited
- LC3-II expression (autophagy marker) (HSC-2 cells [4]; 10 μM for 4, 7.5 and 23 h): decreased time-dependently to undetectable level
- cleaved PARP1 and caspase-3 (apoptosis marker) (HSC-2 cells [4]; 10 μM, 23 h after treatment): appearance of cleaved PARP1 and caspase-3
- full length PARP (HSC-2 cells [4]; 10 μM, 23 h after treatment): loss of full length PARP
- type of cell death (HSC-2 cells [4]; 10 μM, HSC-2): induced apoptotic cell death after suppression of autophagy
- CC50 [5]: 74 µM
- CC50 (Ca9-22): 2.1 µM
- Potency-selectivity expression (PSE) D/B^2 [6]: 3450
- Tumor-specificity index (TS) D/B [7]: 69.0
- CC50 [8]: 67 µM
- Tumor-specificity index (TS) E/B [9]: 9.5
- Potency-selectivity expression (PSE) E/B^2 [9]: 475
- CC50 (HSC-2): 1 µM
- Tumor-specificity index (TS) C/A (HGF vs Ca9-22): 31.9
- mitochondrial vacuolization (HSC-2 cells [10]): mitochondrial vacuolization became prominent
- CC50 (HSC-4): 1.2 µM
- intracellular concentration of 2-oxoglutarate (HSC-2 cells [11]; 3 h, 1, 3 and 10 μM, Fig. 6A): reduced, but not significantly
- intracellular concentrations of 4-methyl-2-oxopentanoate, 2-hyroxyglutarate, creatine, 2-oxoisopentanoate (Q < 0.2), glycine and choline (p < 0.05) (HSC-2 cells [11]; 3 h, 1, 3 and 10 μM, Fig. 6A): significantly reduced
- intracellular concentrations of diethanolamine and CDP-choline (HSC-2 cells [11]; 3 h, 1, 3 and 10 μM, Fig. 6B): increased, but not significantly
- intracellular concentrations of proline, asparagine, DHAP, Ru5P, transcinnamate, γ-butyrobetaine (Q < 0.2) and glutamic acid (p < 0.05) (HSC-2 cells [11]; 3 h, 1, 3 and 10 μM, Fig. 6B): significantly increased
- NADH/NAD+ ratio (HSC-2 cells [11]; [14]): minor increase
- glycolytic metabolites (glucose-6-phosphate, fructose 6-phosphate, fructose 1,6-bisphospate, 3-phosphoglyceric acid) (HSC-2 cells [11]; [14]): minor increase
- intracellular concentration of metabolites in TCA cycle (citrate, cis-aconiate, succinate, fumarate, malate) (HSC-2 cells [11]; [14]): minor reduction
- lactate (HSC-2 cells [11]; [14]): minor reduction
- polyamine pathway (putrescine, spermidine) (HSC-2 cells [11]; [14]): minor reduction
- ratio of AMP/ATP (HSC-2 cells [11]; [14]): minor reduction
- ratio of GMP/GTP (HSC-2 cells [11]; [14]): minor reduction
- urea cycle (citrullin, arginine, ornithine) (HSC-2 cells [11]; [14]): no change or minor reduction
- extracellular concentration of diethanolamine after treatment (HSC-2 cells [11]; culture medium, before treatment 12.1 ± 13.4 μM): 11.8 ± 5.3 µM
- CC50 [12]: > 800 µM
- CC50 (Pulp cell (HPC)): 272 µM
- CC50 (HSC-2 cells [13]; Homo sapiens, HSC-2, Exp. I, exposure time 21 h, drug-free medium until 47 h): < 1.56 µM
- dead cells produced (HSC-2 cells [13]): more than 90%
- treatment time at which cytotoxicity was triggered (HSC-2 cells [13]; pulse-chase, HSC-2): 3 h

SMILES: COc1ccc(/C=C/c2coc3ccc(OC)cc3c2=O)cc1 [compound 4, (E)-6-methoxy-3-(4-methoxystyryl)-4H-chromen-4-one]
- Tumor-specificity index (TS) F/B [1]: 27.8
- Potency-selectivity expression (PSE) F/B^2 [1]: 434
- CC50 [2]: 70 µM
- CC50 (HSC-3): 7.7 µM
- effect of pretreatment with cycloheximide on cytotoxicity [3]: inhibited
- CC50 [5]: 150 µM
- CC50 (Ca9-22): 4.4 µM
- Potency-selectivity expression (PSE) D/B^2 [6]: 630
- Tumor-specificity index (TS) D/B [7]: 40.3
- CC50 [8]: 229 µM
- Tumor-specificity index (TS) E/B [9]: 10.9
- Potency-selectivity expression (PSE) E/B^2 [9]: 170
- CC50 (HSC-2): 4.4 µM
- Tumor-specificity index (TS) C/A (HGF vs Ca9-22): 52.0
- CC50 (HSC-4): 9.2 µM
- CC50 [12]: 178 µM
- CC50 (Pulp cell (HPC)): 396 µM
- dead cells produced (HSC-2 cells [13]): more than 90%
